Experimental data from ChEMBL document CHEMBL3297654, “Synthesis, antimicrobial and cytotoxic activities, and structure-activity relationships of gypsogenin derivatives against human cancer cells” (Eur J Med Chem, 2014).
pIC50: −log10 of the molar value. In brackets after ≈: the same amount, converted by molar mass. Blank lines part the entries; values can stand above or below the compound they belong to. Activity calls are given as the source filed them. No cut-off for these calls is given here.

Experiments:
Bacillus thuringiensis [1] = test: Antimicrobial activity against Bacillus thuringiensis assessed as zone of inhibition at 30 uL for 24 hrs at 30 degC by disk diffusion test; format: functional
Method in brief: (§1)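 Agar well diffusion on Mueller Hinton agar seeded with 0.1 mL broth culture (18–24 h), adjusted to 0.5 McFarland (about 1×10^8 bacteria or 1×10^6 yeast cells/mL). A 6 mm well is filled with 30 µL of compound from a fresh 1000 µg/mL DMSO stock. Plates are held at 30 °C for 24 h and inhibition zone diameter is read in mm.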

MCF7 [2] = test: Induction of necrosis in human MCF7 cells at 20 uM after 48 hrs by Hoechst 33258/propidium iodide staining based phase contrast microscopic analysis; format: functional
Method in brief: (§2)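 Cells in 48-well plates treated with 0.5, 10, 20 or 40 µM for 24 and 48 h. Values are read at 48 h, 20 µM for test agents and 0.5 µM for controls. Staining is Hoechst 33258/propidium iodide double staining with fluorescence microscopy. Blue nuclei are viable or early-to-mid apoptotic, and pink nuclei are late apoptotic or necrotic. Apoptosis and necrosis are scored from chromatin condensation as % of cells. Cells are grown at 37 °C in 5% CO2 in RPMI, DMEM or McCoy's 5A with 10–15% heat-inactivated FCS.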

Nakaseomyces glabratus = test: Antimicrobial activity against Candida glabrata assessed as zone of inhibition at 30 uL for 24 hrs at 30 degC by disk diffusion test; format: functional, organism-based; method in brief: as §1
Micrococcus luteus = test: Antimicrobial activity against Micrococcus luteus ATCC 9341 assessed as zone of inhibition at 30 uL for 24 hrs at 30 degC by disk diffusion test; format: functional, organism-based; method in brief: as §1
Pseudomonas aeruginosa = test: Antimicrobial activity against Pseudomonas aeruginosa ATCC 35032 assessed as zone of inhibition at 30 uL for 24 hrs at 37 degC by disk diffusion test; format: functional, organism-based
Method in brief: (§3)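 Compound (30 µL of a fresh 1000 µg/mL DMSO stock) goes into a 6 mm well cut in Mueller Hinton agar inoculated with 0.1 mL broth culture adjusted to 0.5 McFarland (about 1×10^8 cells/mL). Plates are incubated 24 h at 37 °C, then zone of inhibition diameter is measured in mm.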

[3] = Antiproliferative activity against human Saos2 cells after 24 and 72 hrs by MTT assay; format: functional, cell-based; details: SAOS-2
Method in brief: (§4)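 ATCC human cell lines are kept in RPMI, DMEM or McCoy's 5A with 10–15% heat-inactivated FCS at 37 °C and 5% CO2. They are seeded at 1×10^4–1×10^5 cells/mL in 48-well plates and exposed to 0.5, 10, 20 or 40 µM. Viability is read by MTT (590 nm) at 24 and 72 h. Growth is expressed relative to untreated cells and IC50 is fitted, in triplicate.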

HeLa [4] = test: Induction of apoptosis in human HeLa cells at 20 uM after 48 hrs by Hoechst 33258/propidium iodide staining based phase contrast microscopic analysis; format: functional; method in brief: as §2
Caco-2 [5] = test: Antiproliferative activity against human Caco2 cells after 24 and 72 hrs by MTT assay; format: functional, cell-based; method in brief: as §4
MCF7 [6] = test: Induction of apoptosis in human MCF7 cells at 20 uM after 48 hrs by Hoechst 33258/propidium iodide staining based phase contrast microscopic analysis; format: functional; method in brief: as §2
Proteus vulgaris = test: Antimicrobial activity against Proteus vulgaris ATCC 33420 assessed as zone of inhibition at 30 uL for 24 hrs at 37 degC by disk diffusion test; format: functional, organism-based; method in brief: as §3
Bacillus cereus [7] = test: Antimicrobial activity against Bacillus cereus ATCC 11778 for 24 hrs by microdillution method; format: functional; details: ATCC 11778, 24 h
Method in brief: (§5)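 Broth microdilution. Compound is dissolved in DMSO (2 mg/mL) and diluted in Mueller Hinton broth as two-fold serial dilutions from 256 to 0.125 µg/mL. Bacteria are pre-grown in nutrient broth at 30 °C, and the final inoculum is about 10^6 cfu/mL. Tests are incubated 37 °C for 24 h. MIC is the lowest concentration giving complete inhibition. Streptomycin is the positive control.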

HT-29 [8] = test: Antiproliferative activity against human HT-29 cells after 24 and 72 hrs by MTT assay; format: functional, cell-based; method in brief: as §4
Bacillus thuringiensis [9] = test: Antimicrobial activity against Bacillus thuringiensis for 24 hrs by microdillution method; format: functional; method in brief: as §5
HL-60 [10] = test: Induction of apoptosis in human HL60 cells at 20 uM after 48 hrs by Hoechst 33258/propidium iodide staining based phase contrast microscopic analysis; format: functional; method in brief: as §2
Salmonella typhimurium = test: Antimicrobial activity against Salmonella typhimurium ATCC 14028 assessed as zone of inhibition at 30 uL for 24 hrs at 37 degC by disk diffusion test; format: functional, organism-based; details: Salmonella enterica subsp. enterica serovar Typhimurium; method in brief: as §3
Bacillus subtilis [11] = test: Antimicrobial activity against Bacillus subtilis ATCC 6633 for 24 hrs by microdillution method; format: functional; details: ATCC 6633, 24 h; method in brief: as §5
Candida albicans = test: Antimicrobial activity against Candida albicans ATCC 10231 assessed as zone of inhibition at 30 uL for 24 hrs at 30 degC by disk diffusion test; format: functional, organism-based; method in brief: as §1
SAOS-2 [12] = test: Induction of necrosis in human Saos2 cells at 20 uM after 48 hrs by Hoechst 33258/propidium iodide staining based […] microscopic analysis; format: functional; method in brief: as §2
[13] = test system: Staphylococcus epidermidis; test: Antimicrobial activity against Staphylococcus epidermidis ATCC 12228 assessed as zone of inhibition at 30 uL for 24 hrs at 37 degC by disk diffusion test; format: functional, organism-based; method in brief: as §3
Klebsiella pneumoniae = test: Antimicrobial activity against Klebsiella pneumoniae ATCC 13882 assessed as zone of inhibition at 30 uL for 24 hrs at 37 degC by disk diffusion test; format: functional, organism-based; method in brief: as §3
Cyberlindnera jadinii = test: Antimicrobial activity against Candida utilis ATCC 9950 assessed as zone of inhibition at 30 uL for 24 hrs at 30 degC by disk diffusion test; format: functional, organism-based; method in brief: as §1
MCF7 [14] = test: Antiproliferative activity against human MCF7 cells after 24 and 72 hrs by MTT assay; format: functional, cell-based; method in brief: as §4
HL-60 [15] = test: Antiproliferative activity against human HL60 cells after 24 and 72 hrs by MTT assay; format: functional, cell-based; method in brief: as §4
Caco-2 [16] = test: Induction of necrosis in human Caco2 cells at 20 uM after 48 hrs by Hoechst 33258/propidium iodide staining based phase contrast microscopic analysis; format: functional; method in brief: as §2
SAOS-2 [17] = test: Induction of apoptosis in human Saos2 cells at 20 uM after 48 hrs by Hoechst 33258/propidium iodide staining based phase contrast microscopic analysis; format: functional; method in brief: as §2
Saccharomyces cerevisiae = test: Antimicrobial activity against Saccharomyces cerevisiae ATCC 9763 assessed as zone of inhibition at 30 uL for 24 hrs at 30 degC by disk diffusion test; format: functional, organism-based; method in brief: as §1
HeLa [18] = test: Antiproliferative activity against human HeLa cells after 24 and 72 hrs by MTT assay; format: functional, cell-based; method in brief: as §4
HT-29 [19] = test: Induction of apoptosis in human HT-29 cells at 20 uM after 48 hrs by Hoechst 33258/propidium iodide staining based phase contrast microscopic analysis; format: functional; method in brief: as §2
Bacillus subtilis [20] = test: Antimicrobial activity against Bacillus subtilis ATCC 6633 assessed as zone of inhibition at 30 uL for 24 hrs at 30 degC by disk diffusion test; format: functional; method in brief: as §1
Bacillus cereus [21] = test: Antimicrobial activity against Bacillus cereus ATCC 11778 assessed as zone of inhibition at 30 uL for 24 hrs at 30 degC by disk diffusion test; format: functional; method in brief: as §1
Staphylococcus aureus = test: Antimicrobial activity against Staphylococcus aureus ATCC 25923 assessed as zone of inhibition at 30 uL for 24 hrs at 37 degC by disk diffusion test; format: functional, organism-based; method in brief: as §3
Enterococcus faecalis = test: Antimicrobial activity against Enterococcus faecalis ATCC 29212 assessed as zone of inhibition at 30 uL for 24 hrs at 37 degC by disk diffusion test; format: functional, organism-based; method in brief: as §3
HL-60 [22] = test: Induction of necrosis in human HL60 cells at 20 uM after 48 hrs by Hoechst 33258/propidium iodide staining based phase contrast microscopic analysis; format: functional; method in brief: as §2
HeLa [23] = test: Induction of necrosis in human HeLa cells at 20 uM after 48 hrs by Hoechst 33258/propidium iodide staining based phase contrast microscopic analysis; format: functional; method in brief: as §2
Escherichia coli = test: Antimicrobial activity against Escherichia coli ATCC 25922 assessed as zone of inhibition at 30 uL for 24 hrs at 37 degC by disk diffusion test; format: functional, organism-based; method in brief: as §3
Caco-2 [24] = test: Induction of apoptosis in human Caco2 cells at 20 uM after 48 hrs by Hoechst 33258/propidium iodide staining based phase contrast microscopic analysis; format: functional; method in brief: as §2
Candida tropicalis = test: Antimicrobial activity against Candida tropicalis assessed as zone of inhibition at 30 uL for 24 hrs at 30 degC by disk diffusion test; format: functional, organism-based; method in brief: as §1
HT-29 [25] = test: Induction of necrosis in human HT-29 cells at 20 uM after 48 hrs by Hoechst 33258/propidium iodide staining based phase contrast microscopic analysis; format: functional; method in brief: as §2

- pIC50 (Caco-2 [5]): 4.78
- MIC (Bacillus cereus [7]): 32 µg/mL (≈ 68 µM)
- pIC50 (HT-29 [8]): 4.92
- MIC (Bacillus thuringiensis [9]): 32 µg/mL (≈ 68 µM)
- MIC (Bacillus subtilis [11]): 32 µg/mL (≈ 68 µM)
- pIC50 (MCF7 [14]): 5.04
- pIC50 (HL-60 [15]): 4.98
- pIC50 (HeLa [18]): 4.65
Structure (SMILES): CC1(C)CC[C@]2(C(=O)O)CC[C@]3(C)C(=CC[C@@H]4[C@@]5(C)CC[C@H](O)[C@@](C)(C=O)[C@@H]5CC[C@]43C)[C@@H]2C1
- diameter of the inhibition zone (DIZ) (Bacillus thuringiensis [1]): 13 mm
- Activity (MCF7 [2]): 4%
- diameter of the inhibition zone (DIZ) (Nakaseomyces glabratus): inactive
- diameter of the inhibition zone (DIZ) (Micrococcus luteus): inactive
- diameter of the inhibition zone (DIZ) (Pseudomonas aeruginosa): inactive
- pIC50 [3]: 5.11
- Activity (HeLa [4]): 29%
- Activity (MCF7 [6]): 30%
- diameter of the inhibition zone (DIZ) (Proteus vulgaris): inactive
- Activity (HL-60 [10]): 33%
- diameter of the inhibition zone (DIZ) (Salmonella typhimurium): inactive
- diameter of the inhibition zone (DIZ) (Candida albicans): inactive
- Activity (SAOS-2 [12]): 2%
- diameter of the inhibition zone (DIZ) [13]: inactive
- diameter of the inhibition zone (DIZ) (Klebsiella pneumoniae): inactive
- diameter of the inhibition zone (DIZ) (Cyberlindnera jadinii): inactive
- Activity (Caco-2 [16]): 0%
- Activity (SAOS-2 [17]): 36%
- diameter of the inhibition zone (DIZ) (Saccharomyces cerevisiae): inactive
- Activity (HT-29 [19]): 21%
- diameter of the inhibition zone (DIZ) (Bacillus subtilis [20]): 13 mm
- diameter of the inhibition zone (DIZ) (Bacillus cereus [21]): 13 mm
- diameter of the inhibition zone (DIZ) (Staphylococcus aureus): inactive
- diameter of the inhibition zone (DIZ) (Enterococcus faecalis): inactive
- Activity (HL-60 [22]): 4%
- Activity (HeLa [23]): 0%
- diameter of the inhibition zone (DIZ) (Escherichia coli): inactive
- Activity (Caco-2 [24]): 20%
- diameter of the inhibition zone (DIZ) (Candida tropicalis): inactive
- Activity (HT-29 [25]): 2%

- MIC (Bacillus cereus [7]): 64 µg/mL (≈ 110 µM)
- MIC (Bacillus thuringiensis [9]): 64 µg/mL (≈ 110 µM)
- MIC (Bacillus subtilis [11]): 64 µg/mL (≈ 110 µM)
Structure (SMILES): CN[C@@H]1[C@H](O[C@H]2[C@H](O[C@H]3[C@H](O)[C@@H](O)[C@H](N=C(N)N)[C@@H](O)[C@@H]3N=C(N)N)O[C@@H](C)[C@]2(O)C=O)O[C@@H](CO)[C@H](O)[C@H]1O [STREPTOMYCIN]
